Laboratory results taken from ChEMBL document CHEMBL2062453, “Lead optimization through VLAK protocol: new annelated pyrrolo-pyrimidine derivatives as antitumor agents” (2012).

Columns and labels:
Format in all cases: functional
T47D = experiment: Cytotoxicity against human T47D cells after 48 hrs by SRB assay
Outline: (§1)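 NCI 60-panel five-dose screen. Cells in RPMI 1640 with 5% FBS and 2 mM glutamine, plated at 5000–40,000 cells/well and preincubated 24 h at 37 °C under 5% CO2. Five 10-fold or half-log dilutions were added from a DMSO stock for 48 h. Cells were TCA-fixed (SR settled cells: 16% final), SRB-stained and read at 515 nm. GI50 was taken where (Ti−Tz)/(C−Tz)×100 = 50.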

HCC 2998 = experiment: Cytotoxicity against human HCC2998 cells after 48 hrs by SRB assay; settings: HCC 2998, 48 h
Outline: (§2)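 NCI 60-cell five-dose screen. Cells grown in RPMI 1640 with 5% FBS and 2 mM glutamine, plated at 5000–40,000 cells/well, and preincubated 24 h at 37 °C in 5% CO2. Time-zero plates fixed with TCA. Five serial dilutions of DMSO stock added, then 48 h exposure. TCA fixation, 0.4% SRB staining, absorbance read at 515 nm. GI50 from [(Ti−Tz)/(C−Tz)]×100 = 50.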

OVCAR-4 = experiment: Cytotoxicity against human OVCAR4 cells after 48 hrs by SRB assay; settings: OVCAR-4, 48 h
Outline: (§3)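 Five-dose screen, 10-fold or ½-log dilutions, compound stock in DMSO. Cells were in RPMI 1640 with 5% FBS and 2 mM glutamine at 5000–40,000 cells/well, preincubated 24 h, 37 °C, 5% CO₂, with a time-zero plate TCA-fixed. After 48 h drug exposure, cells were TCA-fixed and stained with 0.4% SRB, read at 515 nm. GI50, TGI and LC50 were derived from time-zero, control and test absorbances.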

NCI-H322M = experiment: Cytotoxicity against human NCI-H322M cells after 48 hrs by SRB assay; outline: as §3
COLO 205 = experiment: Cytotoxicity against human COLO205 cells after 48 hrs by SRB assay; settings: COLO 205, 48 h; outline: as §2
NCI-H460 = experiment: Cytotoxicity against human NCI-H460 cells after 48 hrs by SRB assay; settings: NCI-H460, 48 h; outline: as §3
CCRF-CEM = experiment: Cytotoxicity against human CCRF-CEM cells after 48 hrs by SRB assay; outline: as §2
HCT-15 = experiment: Cytotoxicity against human HCT15 cells after 48 hrs by SRB assay; settings: HCT-15, 48 h; outline: as §2
MDA-MB-435 = experiment: Cytotoxicity against human MDA-MB-435 cells after 48 hrs by SRB assay; settings: MDA-MB-435, 48 h; outline: as §2
TK-10 = experiment: Cytotoxicity against human TK10 cells after 48 hrs by SRB assay; settings: TK-10, 48 h; outline: as §1
EKVX = experiment: Cytotoxicity against human EKVX cells after 48 hrs by SRB assay; outline: as §2
Malme-3M = experiment: Cytotoxicity against human MALME-3M cells after 48 hrs by SRB assay; outline: as §2
SK-MEL-2 = experiment: Cytotoxicity against human SK-MEL-2 cells after 48 hrs by SRB assay; settings: SK-MEL-2, 48 h; outline: as §3
A549 = experiment: Cytotoxicity against human A549 cells after 48 hrs by SRB assay; settings: A549, 48 h; outline: as §2
PC-3 = experiment: Cytotoxicity against human PC3 cells after 48 hrs by SRB assay; settings: PC-3, 48 h; outline: as §3
Hs-578T = experiment: Cytotoxicity against human Hs578T cells after 48 hrs by SRB assay; outline: as §2
CAKI-1 = experiment: Cytotoxicity against human Caki1 cells after 48 hrs by SRB assay; settings: CAKI-1, 48 h; outline: as §2
SN12C = experiment: Cytotoxicity against human SN12C cells after 48 hrs by SRB assay; outline: as §3
MDA-MB-468 = experiment: Cytotoxicity against human MDA-MB-468 cells after 48 hrs by SRB assay; settings: MDA-MB-468, 48 h; outline: as §3
SF-268 = experiment: Cytotoxicity against human SF268 cells after 48 hrs by SRB assay; settings: SF-268, 48 h; outline: as §3
KM12 = experiment: Cytotoxicity against human KM12 cells after 48 hrs by SRB assay; settings: KM12, 48 h; outline: as §2
OVCAR-5 = experiment: Cytotoxicity against human OVCAR5 cells after 48 hrs by SRB assay; settings: OVCAR-5, 48 h; outline: as §3
SNB-19 = experiment: Cytotoxicity against human SNB19 cells after 48 hrs by SRB assay; settings: SNB-19, 48 h; outline: as §3
SK-MEL-5 = experiment: Cytotoxicity against human SK-MEL-5 cells after 48 hrs by SRB assay; settings: SK-MEL-5, 48 h; outline: as §3
NCI/ADR-RES = experiment: Cytotoxicity against human NCI/ADR-RES cells after 48 hrs by SRB assay; outline: as §3
M14 = experiment: Cytotoxicity against human M14 cells after 48 hrs by SRB assay; settings: M14, 48 h; outline: as §2
MCF7 = experiment: Cytotoxicity against human MCF7 cells after 48 hrs by SRB assay; settings: MCF7, 48 h; outline: as §2
HCT-116 = experiment: Cytotoxicity against human HCT116 cells after 48 hrs by SRB assay; settings: HCT-116, 48 h; outline: as §2

Question: `CSC1=Nc2c(c(C)c(-c3ccccc3)n2CCCN2CCCCC2)C2=NC(=O)CC(C)N12` (stereo not drawn) was tested. Which GI50 (T47D) did it give?
Answer: 2 µM

Question: And the LC50 (T47D)?
Answer: > 100 µM

Question: What about the TGI (T47D; read-out: pTGI (converted)) of the same compound?
Answer: 7.59 µM

Question: And the GI50 (HCC 2998)?
Answer: 3.24 µM

Question: What about the LC50 (HCC 2998) of the same compound?
Answer: 61.7 µM

Question: What about the TGI (HCC 2998; read-out: pTGI (converted)) of the same compound?
Answer: 16.2 µM

Question: And the GI50 (OVCAR-4)?
Answer: 2.57 µM

Question: What about the LC50 (OVCAR-4) of the same compound?
Answer: > 100 µM

Question: What about the TGI (OVCAR-4; read-out: pTGI (converted)) of the same compound?
Answer: 17.8 µM

Question: And the GI50 (NCI-H322M)?
Answer: 6.17 µM

Question: What about the LC50 (NCI-H322M) of the same compound?
Answer: > 100 µM

Question: What about the TGI (NCI-H322M; read-out: pTGI (converted)) of the same compound?
Answer: 89.1 µM

Question: What about the GI50 (COLO 205) of the same compound?
Answer: 1.26 µM

Question: And the LC50 (COLO 205)?
Answer: 5.01 µM

Question: What about the TGI (COLO 205; read-out: pTGI (converted)) of the same compound?
Answer: 2.51 µM

Question: And the GI50 (NCI-H460)?
Answer: 3.24 µM

Question: What about the LC50 (NCI-H460) of the same compound?
Answer: 67.6 µM

Question: What about the TGI (NCI-H460; read-out: pTGI (converted)) of the same compound?
Answer: 12 µM

Question: What about the GI50 (CCRF-CEM) of the same compound?
Answer: 2.69 µM

Question: What about the LC50 (CCRF-CEM) of the same compound?
Answer: > 100 µM

Question: What about the TGI (CCRF-CEM; read-out: pTGI (converted)) of the same compound?
Answer: 12 µM

Question: And the GI50 (HCT-15)?
Answer: 4.47 µM

Question: And the LC50 (HCT-15)?
Answer: > 100 µM

Question: What about the TGI (HCT-15; read-out: pTGI (converted)) of the same compound?
Answer: 28.2 µM

Question: What about the GI50 (MDA-MB-435) of the same compound?
Answer: 2.88 µM

Question: And the LC50 (MDA-MB-435)?
Answer: 58.9 µM

Question: And the TGI (MDA-MB-435; read-out: pTGI (converted))?
Answer: 10.5 µM

Question: And the GI50 (TK-10)?
Answer: 2.88 µM

Question: What about the LC50 (TK-10) of the same compound?
Answer: > 100 µM

Question: What about the TGI (TK-10; read-out: pTGI (converted)) of the same compound?
Answer: 9.33 µM

Question: And the GI50 (EKVX)?
Answer: 3.02 µM

Question: And the LC50 (EKVX)?
Answer: > 100 µM

Question: What about the TGI (EKVX; read-out: pTGI (converted)) of the same compound?
Answer: 20 µM

Question: What about the GI50 (Malme-3M) of the same compound?
Answer: 2.34 µM

Question: And the LC50 (Malme-3M)?
Answer: 53.7 µM

Question: And the TGI (Malme-3M; read-out: pTGI (converted))?
Answer: 7.24 µM

Question: What about the GI50 (SK-MEL-2) of the same compound?
Answer: 2.14 µM

Question: And the LC50 (SK-MEL-2)?
Answer: 20.9 µM

Question: And the TGI (SK-MEL-2; read-out: pTGI (converted))?
Answer: 5.25 µM

Question: And the GI50 (A549)?
Answer: 2.95 µM

Question: What about the LC50 (A549) of the same compound?
Answer: 79.4 µM

Question: What about the TGI (A549; read-out: pTGI (converted)) of the same compound?
Answer: 10.7 µM

Question: What about the GI50 (PC-3) of the same compound?
Answer: 1.38 µM

Question: And the LC50 (PC-3)?
Answer: 9.12 µM

Question: And the TGI (PC-3; read-out: pTGI (converted))?
Answer: 3.55 µM

Question: What about the GI50 (Hs-578T) of the same compound?
Answer: 2.29 µM

Question: And the LC50 (Hs-578T)?
Answer: 97.7 µM

Question: And the TGI (Hs-578T; read-out: pTGI (converted))?
Answer: 7.94 µM

Question: And the LC50 (CAKI-1)?
Answer: > 100 µM

Question: And the TGI (CAKI-1; read-out: pTGI (converted))?
Answer: 18.6 µM

Question: And the GI50 (SN12C)?
Answer: 2.29 µM

Question: What about the LC50 (SN12C) of the same compound?
Answer: > 100 µM

Question: And the TGI (SN12C; read-out: pTGI (converted))?
Answer: 10.7 µM

Question: And the GI50 (MDA-MB-468)?
Answer: 2.69 µM

Question: And the LC50 (MDA-MB-468)?
Answer: > 100 µM

Question: What about the TGI (MDA-MB-468; read-out: pTGI (converted)) of the same compound?
Answer: 10 µM

Question: And the GI50 (SF-268)?
Answer: 3.39 µM

Question: What about the LC50 (SF-268) of the same compound?
Answer: 45.7 µM

Question: What about the TGI (SF-268; read-out: pTGI (converted)) of the same compound?
Answer: 14.1 µM

Question: What about the GI50 (KM12) of the same compound?
Answer: 3.16 µM

Question: What about the LC50 (KM12) of the same compound?
Answer: 33.9 µM

Question: And the TGI (KM12; read-out: pTGI (converted))?
Answer: 11 µM

Question: What about the GI50 (OVCAR-5) of the same compound?
Answer: 19.1 µM

Question: What about the LC50 (OVCAR-5) of the same compound?
Answer: > 100 µM

Question: And the TGI (OVCAR-5; read-out: pTGI (converted))?
Answer: > 100 µM

Question: And the GI50 (SNB-19)?
Answer: 2.95 µM

Question: And the LC50 (SNB-19)?
Answer: > 100 µM

Question: What about the TGI (SNB-19; read-out: pTGI (converted)) of the same compound?
Answer: > 100 µM

Question: What about the GI50 (SK-MEL-5) of the same compound?
Answer: 2 µM

Question: And the LC50 (SK-MEL-5)?
Answer: 14.8 µM

Question: What about the TGI (SK-MEL-5; read-out: pTGI (converted)) of the same compound?
Answer: 4.9 µM

Question: And the GI50 (NCI/ADR-RES)?
Answer: 17 µM

Question: What about the LC50 (NCI/ADR-RES) of the same compound?
Answer: > 100 µM

Question: What about the TGI (NCI/ADR-RES; read-out: pTGI (converted)) of the same compound?
Answer: 74.1 µM

Question: What about the GI50 (M14) of the same compound?
Answer: 3.63 µM

Question: What about the LC50 (M14) of the same compound?
Answer: 64.6 µM

Question: What about the TGI (M14; read-out: pTGI (converted)) of the same compound?
Answer: 17.4 µM

Question: What about the GI50 (MCF7) of the same compound?
Answer: 2.88 µM

Question: What about the LC50 (MCF7) of the same compound?
Answer: 61.7 µM

Question: What about the TGI (MCF7; read-out: pTGI (converted)) of the same compound?
Answer: 11.2 µM

Question: What about the GI50 (HCT-116) of the same compound?
Answer: 2.4 µM

Question: What about the LC50 (HCT-116) of the same compound?
Answer: > 100 µM

Question: What about the TGI (HCT-116; read-out: pTGI (converted)) of the same compound?
Answer: > 100 µM
